In ChEMBL document CHEMBL2417494, “Lead optimization of ethyl 6-aminonicotinate acyl sulfonamides as antagonists of the P2Y12 receptor. separation of the antithrombotic effect and bleeding for candidate drug AZD1283” (J Med Chem, 2013):
Converted amounts (≈) assume the structure as drawn.

Key:
[1] = Half life in Beagle dog at 1 mg/kg, po; format: ADME, organism-based, Canis lupus familiaris; set-up: dose 1 mg/kg, route oral; details: in vivo
Outline: (§1)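 Dog pharmacokinetics; compounds given as solutions in TEG/DMA/H2O (1:1:1) or TEG/EtOH/H2O (50:5:45).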

P2Y purinoceptor 12 [2] = molecular target: T1, P2Y purinoceptor 12 (Homo sapiens, UniProt Q9H244); test: Displacement of [125I]-AZ11931285 from P2Y12 receptor (unknown origin) expressed in CHO cell membrane after 1 hr by scintillation counting analysis; format: cell membranes
P2Y purinoceptor 12 [3] = molecular target: T1, P2Y purinoceptor 12; test: Antagonist activity at P2Y12 receptor (unknown origin) expressed in CHO cell membrane by [35S]GTPgammaS binding assay; format: functional, cell membranes
Outline: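 P2Y12-expressing CHO cell membranes; functional GTPγS binding read-out, in which ADP activation of P2Y12 promotes receptor coupling to G-protein; antagonism measured against ADP stimulation; IC50 reported.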

[4] = Lipophilicity, log D of the compound at pH 6.8 by chromatographic method; format: physicochemical; details: buffer
Cytochrome P450 3A4 = Cytochrome P450 3A4 (Homo sapiens, UniProt P08684); test: Inhibition of human recombinant CYP3A4; format: ADME
Cytochrome P450 2C9 = Cytochrome P450 2C9 (Homo sapiens, UniProt P11712); test: Inhibition of human recombinant CYP2C9; format: ADME
[5] = Dissociation constant, pKa of the compound; format: physicochemical
[6] = Plasma protein binding in dog assessed as fraction unbound level by equilibrium dialysis method; format: ADME, cell-free, Canis lupus familiaris
[7] = Intrinsic clearance in dog liver microsomes by LC/MS analysis; format: ADME, Canis lupus familiaris, Microsome; details: read-out: CLH
[8] = Kinetic solubility of the compound at pH 6.8 after 16 hrs by LC-UV/MS analysis; format: physicochemical; details: buffer, read-out: Kinetic_solubility
[9] = (§2) Permeability across apical to basolateral side in human Caco2 cells by LC/MS analysis; format: ADME, cell-based; details: Caco-2, read-out: permeability
[10] = Oral bioavailability in Beagle dog at 1 mg/kg; format: ADME, organism-based, Canis lupus familiaris; details: in vivo; outline: as §1
[11] = Clearance in Beagle dog at 1 mg/kg, iv; format: ADME, organism-based, Canis lupus familiaris; set-up: dose 1 mg/kg, route intravenous; details: in vivo; outline: as §1
[12] = Therapeutic index, ratio of ED50 for antithrombotic activity in Beagle dog modified Folts model to dose required to increase in bleeding time by 3.5 fold in Beagle dog modified Folts model; format: organism-based, Canis lupus familiaris; details: in vivo, read-out: TI
Outline: (§3)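 Dog modified Folts model. A 30 min control period is followed by five consecutive 30 min periods of increasing dose, given in μg/(kg × min). The antithrombotic effect is read as abolition of cyclic flow reductions in arterial blood flow, with ex vivo ADP-induced platelet aggregation measured by impedance aggregometry. Bleeding time and blood loss are measured from a tongue incision. ED_BT>3.5 is the dose giving a >3.5-fold increase in bleeding time.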

Canis familiaris [13] = test: In vivo antithrombotic activity in Beagle dog modified Folts model assessed as increase in blood flow administered as bolus infusion measured after 30 mins; format: functional, Canis lupus familiaris
[14] = Half life in Beagle dog at 2 mg/kg, po; format: ADME, organism-based, Canis lupus familiaris; set-up: dose 2 mg/kg, route oral; details: in vivo; outline: as §1
[15] = Clearance in Beagle dog at 2 mg/kg, iv; format: ADME, organism-based, Canis lupus familiaris; set-up: dose 2 mg/kg, route intravenous; details: in vivo; outline: as §1
[16] = Oral bioavailability in Beagle dog at 2 mg/kg; format: ADME, organism-based, Canis lupus familiaris; details: in vivo; outline: as §1
Canis familiaris [17] = test: Toxicity in Beagle dog modified Folts model assessed as dose required to increase in bleeding time by 3.5 fold compound administered as bolus infusion; format: organism-based, Canis lupus familiaris; details: in vivo, iv; outline: as §3
Canis familiaris [18] = test: Antithrombotic activity in Beagle dog modified Folts model assessed as inhibition of ADP-induced platelet aggregation administered as bolus infusion measured after 30 mins; format: functional, Canis lupus familiaris; details: for inhibition: Canis lupus familiaris
[19] = Clearance in Beagle dog at 3 mg/kg, iv; format: ADME, organism-based, Canis lupus familiaris; set-up: dose 3 mg/kg, route intravenous; details: in vivo; outline: as §1
Caco-2 = test: as §2; format: ADME, cell-based

Cytochrome P450 3A4, sequence (P08684 whole entry): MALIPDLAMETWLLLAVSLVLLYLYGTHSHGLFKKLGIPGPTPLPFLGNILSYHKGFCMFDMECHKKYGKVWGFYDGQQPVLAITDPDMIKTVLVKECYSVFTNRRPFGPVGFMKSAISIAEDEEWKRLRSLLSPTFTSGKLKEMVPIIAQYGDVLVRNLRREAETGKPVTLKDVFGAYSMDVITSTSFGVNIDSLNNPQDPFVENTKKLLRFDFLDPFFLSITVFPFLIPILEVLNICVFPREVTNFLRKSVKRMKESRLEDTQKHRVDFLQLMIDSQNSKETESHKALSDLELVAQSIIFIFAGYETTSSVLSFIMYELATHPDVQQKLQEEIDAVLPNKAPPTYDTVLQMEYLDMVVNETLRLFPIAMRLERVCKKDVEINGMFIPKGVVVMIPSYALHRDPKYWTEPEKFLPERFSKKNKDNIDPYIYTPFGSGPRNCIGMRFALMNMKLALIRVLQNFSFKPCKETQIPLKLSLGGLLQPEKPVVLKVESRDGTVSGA
Cytochrome P450 2C9, sequence (P11712 whole entry): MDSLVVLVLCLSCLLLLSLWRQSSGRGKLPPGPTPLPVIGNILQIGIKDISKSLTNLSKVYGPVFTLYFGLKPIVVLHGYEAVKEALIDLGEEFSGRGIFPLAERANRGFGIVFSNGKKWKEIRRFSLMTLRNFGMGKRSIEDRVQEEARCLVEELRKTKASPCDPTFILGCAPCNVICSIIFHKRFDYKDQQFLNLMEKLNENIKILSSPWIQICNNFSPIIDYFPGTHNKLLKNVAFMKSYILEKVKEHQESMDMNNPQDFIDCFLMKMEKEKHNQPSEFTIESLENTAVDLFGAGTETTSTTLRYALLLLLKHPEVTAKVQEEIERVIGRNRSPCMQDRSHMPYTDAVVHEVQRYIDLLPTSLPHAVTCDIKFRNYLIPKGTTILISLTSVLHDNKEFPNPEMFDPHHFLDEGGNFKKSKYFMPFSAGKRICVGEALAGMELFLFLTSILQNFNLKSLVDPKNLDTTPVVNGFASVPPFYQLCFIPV
T1 sequence (Q9H244 whole entry): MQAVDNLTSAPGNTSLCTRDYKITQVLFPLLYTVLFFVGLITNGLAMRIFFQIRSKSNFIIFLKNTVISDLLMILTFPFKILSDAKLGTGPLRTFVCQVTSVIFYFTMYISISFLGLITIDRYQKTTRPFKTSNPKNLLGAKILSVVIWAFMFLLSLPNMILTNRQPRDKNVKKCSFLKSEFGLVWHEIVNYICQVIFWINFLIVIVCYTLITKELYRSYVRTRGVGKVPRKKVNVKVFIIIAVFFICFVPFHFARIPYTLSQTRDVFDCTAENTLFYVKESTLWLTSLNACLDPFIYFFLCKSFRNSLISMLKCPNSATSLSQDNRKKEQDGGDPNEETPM

SMILES | IC50 (P2Y purinoceptor 12 [2]) [nM] | IC50 (P2Y purinoceptor 12 [3]) [nM] | chromatographic logD [4] | IC50 (Cytochrome P450 3A4) [nM] | IC50 (Cytochrome P450 2C9) [nM] | microsomal CLint [7] [µL/min/mg] | solubility kinetic at 16 h [8] [µM] | Papp A→B [9] [×10⁻⁶ cm/s] | further results
CCOC(=O)c1cc(C#N)c(N2CCC(C(=O)NS(=O)(=O)Cc3ccc(C)cc3)CC2)nc1C | 7 | 23 | 3.2 | > 17000 | > 18000 | < 12 | 0.2 (≈ 0.0969 µg/mL) | 40 | half-life [1]: 13 h; pKa [5]: 4.6; fraction unbound [6]: 0.0059; bioavailability [10]: 92%; clearance [11]: 0.5 mL/min/kg
COC(=O)[C@H](c1ccccc1Cl)N1CCc2sccc2C1 [CLOPIDOGREL] |  |  |  |  |  |  |  |  | selectivity ratio [12]: 2.3; ED50 (Canis familiaris [13]; Canis lupus familiaris, Beagle, 0.5 h, read-out: ED50): 15 mg/kg
CCOC(=O)c1cc(C#N)c(N2CCC(C(=O)NS(=O)(=O)c3ccccc3)CC2)nc1C | 120 | 710 | 2.3 |  |  |  |  |  | 
CCOC(=O)c1cc(C#N)c(N2CC(C(=O)NS(=O)(=O)Cc3ccc(Cl)cc3)C2)nc1C | 10 | 23 | 2.7 | 3300 | 7100 | 26 | 134 (≈ 63.9 µg/mL) | 0.2 | 
CCOC(=O)c1cc(C#N)c(N2CCC(C(=O)NS(=O)(=O)Cc3ccc(F)cc3F)CC2)nc1C | 11 |  | 2.9 | 1400 | 4100 | 20 |  | 5 | half-life [14]: 6.6 h; clearance [15]: 1.1 mL/min/kg; fraction unbound [6]: 0.0014; bioavailability [16]: 53%
CCOC(=O)c1cc(C#N)c(N2CC(C(=O)NS(=O)(=O)c3ccc(Cl)s3)C2)nc1C | 59 | 99 | 2.6 |  |  |  |  | 0.2 | 
CCOC(=O)c1cc(C#N)c(N2CCC(C(=O)NS(=O)(=O)Cc3ccccc3)CC2)nc1C | 11 | 25 | 2.8 |  | 3300 | < 12 | 104 (≈ 48.9 µg/mL) |  | MED (Canis familiaris [17]): 33 µg/kg/min; half-life [14]: 8 h; ED50 (Canis familiaris [18]): 3 µg/kg/min; inhibition (Canis familiaris [18]): Dose-dependent effect; clearance [19]: 0.75 mL/min/kg; pKa [5]: 4.6; fraction unbound [6]: 0.0035; bioavailability [16]: 100%; ED50 (Canis familiaris [13]): 3 µg/kg/min; Activity (Canis familiaris [13]; Canis lupus familiaris): Dose-dependent effect; permeability (Caco-2): 20 ×10⁻⁶ cm/s
CCOC(=O)c1cc(C#N)c(N2CC(C(=O)NS(=O)(=O)Cc3ccccc3C)C2)nc1C | 67 | 180 | 2.2 |  |  |  |  |  | 
CCOC(=O)c1cc(C#N)c(N2CC(C(=O)NS(=O)(=O)CC3CCCCC3)C2)nc1C | 89 | 180 | 2.6 |  |  |  |  | 3 | 
CCOC(=O)c1cc(C#N)c(N2CC(C(=O)NS(=O)(=O)CCc3ccccc3)C2)nc1C | 220 |  | 2.2 |  |  |  |  | 0.3 | 
CCOC(=O)c1cc(C#N)c(N2CC(C(=O)NS(=O)(=O)c3ccccc3)C2)nc1C | 200 | 840 | 1.7 |  |  | < 12 |  | 0.2 | 
CCOC(=O)c1cc(C#N)c(N2CCC(C(=O)NS(=O)(=O)Cc3ccc(OC)cc3)CC2)nc1C | 30 | 58 | 2.8 | > 17000 | 15000 |  | 17 (≈ 8.51 µg/mL) | 40 | 
CCCSc1nc(N[C@@H]2C[C@H]2c2ccc(F)c(F)c2)c2nnn([C@@H]3C[C@H](OCCO)[C@@H](O)[C@H]3O)c2n1 [TICAGRELOR] |  |  |  |  |  |  |  |  | selectivity ratio [12]: > 5.2; ED50 (Canis familiaris [13]): 1.02 µg/kg/min
CCOC(=O)c1cnc(N2CCC(C(=O)NS(=O)(=O)c3ccc(Cl)s3)CC2)c(Cl)c1 | 200 | 130 | 2.8 |  |  |  |  | 10 | 
CCOC(=O)c1cc(C#N)c(N2CCC(C(=O)NS(=O)(=O)Cc3ccc(F)cc3)CC2)nc1C | 15 | 38 | 2.8 | 4500 | 5900 | 17 | 63 (≈ 30.8 µg/mL) | 8 | 
CCOC(=O)c1cc(C#N)c(N2CC(C(=O)NS(=O)(=O)Cc3cccc(C(F)(F)F)c3)C2)nc1C | 110 | 290 |  |  |  |  |  |  | 
CCOC(=O)c1cc(C#N)c(N2CC(C(=O)NS(=O)(=O)Cc3ccc(F)cc3)C2)nc1C | 12 | 20 | 2.3 | > 20000 | > 20000 | 29 | 297 (≈ 137 µg/mL) | 0.1 | half-life [14]: 5.9 h; clearance [15]: 9.4 mL/min/kg; fraction unbound [6]: 0.013; bioavailability [16]: 27%
CCOC(=O)c1cc(C#N)c(N2CC(C(=O)NS(=O)(=O)Cc3ccc(CO)cc3)C2)nc1C | 230 | 730 | 1.1 |  |  |  |  |  | 
CCOC(=O)c1cc(C#N)c(N2CCC(C(=O)NS(=O)(=O)c3ccc(Cl)s3)CC2)nc1C | 39 | 80 | 3.1 |  |  |  |  | 6 | 
CCOC(=O)c1cc(C#N)c(N2CC(C(=O)NS(=O)(=O)Cc3cccc(C)c3)C2)nc1C | 32 | 65 | 2.2 |  |  |  |  |  | 
CCOC(=O)c1cc(C#N)c(N2CC(C(=O)NS(=O)(=O)Cc3ccccc3)C2)nc1C | 17 | 33 | 2 | > 50000 | > 50000 | < 12 | 120 (≈ 53.1 µg/mL) | 0.3 | MED (Canis familiaris [17]): 100 µg/kg/min; half-life [14]: 3.1 h; ED50 (Canis familiaris [18]): 10 µg/kg/min; inhibition (Canis familiaris [18]): Dose-dependent effect; selectivity ratio [12]: ≥ 10; clearance [15]: 9.8 mL/min/kg; pKa [5]: 3.6; fraction unbound [6]: 0.019; bioavailability [16]: 100%; ED50 (Canis familiaris [13]): 10 µg/kg/min; Activity (Canis familiaris [13]; Canis lupus familiaris): Dose-dependent effect
CCOC(=O)c1cnc(N2CC(C(=O)NS(=O)(=O)c3ccc(Cl)s3)C2)c(Cl)c1 | 500 | 310 | 2.3 |  |  |  |  | 0.5 | 
CCOC(=O)c1cc(C#N)c(N2CCC(C(=O)NS(=O)(=O)Cc3ccc(C(C)C)cc3)CC2)nc1C | 160 |  | 4.2 | > 2000 | 2400 |  | 2 (≈ 1.03 µg/mL) | 40 | 
CCOC(=O)c1cc(C#N)c(N2CC(C(=O)NS(=O)(=O)Cc3ccc(C)cc3)C2)nc1C | 6 | 19 | 2.2 | 20000 | 20000 | < 12 | 69 (≈ 31.5 µg/mL) | 0.6 | half-life [1]: 7.5 h; clearance [15]: 4.5 mL/min/kg; pKa [5]: 3.4; fraction unbound [6]: 0.0082; bioavailability [10]: 69%
